≈ marks a conversion by molar mass, not a printed value.
Key:
Staphylococcus aureus [1] = assay: Antibacterial activity against Staphylococcus aureus ATCC 29213 assessed as reduction in bacterial growth incubated for 24 hrs by broth microdilution method; format: functional
Procedure, shortened: (§1)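 Cation-adjusted Mueller-Hinton broth microdilution per EUCAST, modified; compounds from DMSO stocks, final DMSO ≤1% v/v; scale starting from 0.49 µM. Static incubation at 35 ± 2 °C, dark, humidified, read at 24 and 48 h. MIC = lowest concentration with no visible growth by eye; duplicates, parallel readings within one dilution step; growth and medium/DMSO controls included.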

Staphylococcus aureus [2] = assay: Antibacterial activity against Staphylococcus aureus ATCC 29213 assessed as reduction in bacterial growth incubated for 48 hrs by broth microdilution method; format: functional; procedure, shortened: as §1
Staphylococcus aureus [3] = assay: Antibacterial activity against methicillin-resistant Staphylococcus aureus ATCC 43300 assessed as reduction in bacterial growth incubated for 24 hrs by broth microdilution method; format: functional
Procedure, shortened: (§2)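 EUCAST-based broth microdilution in cation-adjusted Mueller-Hinton broth. DMSO stocks, final DMSO ≤1% v/v, concentration scale starting from 0.49 µM. Static incubation at 35 ± 2 °C, dark and humidified. Run in duplicate, accepted only if parallel MICs differ by at most one dilution step. MIC is the lowest concentration with no visible growth by naked eye.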

Staphylococcus aureus [4] = assay: Antibacterial activity against methicillin-resistant Staphylococcus aureus ATCC 43300 assessed as reduction in bacterial growth incubated for 48 hrs by broth microdilution method; format: functional; procedure, shortened: as §2
[5] = system: Staphylococcus epidermidis; assay: Antibacterial activity against Staphylococcus epidermidis ATCC 12228 assessed as reduction in bacterial growth incubated for 24 hrs by broth microdilution method; format: functional; procedure, shortened: as §1
[6] = system: Staphylococcus epidermidis; assay: Antibacterial activity against Staphylococcus epidermidis ATCC 12228 assessed as reduction in bacterial growth incubated for 48 hrs by broth microdilution method; format: functional; procedure, shortened: as §1
Enterococcus faecalis [7] = assay: Antibacterial activity against Enterococcus faecalis ATCC 29212 assessed as reduction in bacterial growth incubated for 24 hrs by broth microdilution method; format: functional; procedure, shortened: as §1
Enterococcus faecalis [8] = assay: Antibacterial activity against Enterococcus faecalis ATCC 29212 assessed as reduction in bacterial growth incubated for 48 hrs by broth microdilution method; format: functional; procedure, shortened: as §1
Escherichia coli [9] = assay: Antibacterial activity against Escherichia coli ATCC 25922 assessed as reduction in bacterial growth incubated for 24 hrs by broth microdilution method; format: functional; procedure, shortened: as §1
Escherichia coli [10] = assay: Antibacterial activity against Escherichia coli ATCC 25922 assessed as reduction in bacterial growth incubated for 48 hrs by broth microdilution method; format: functional; procedure, shortened: as §1
Candida albicans [11] = assay: Antifungal activity against Candida albicans ATCC 24443 assessed as reduction in fungal growth incubated for 24 hrs by broth microdilution method; format: functional
Procedure, shortened: (§3)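 Broth microdilution per EUCAST (yeasts and moulds), modified: twofold dilutions from DMSO (final ≤1% v/v) in RPMI-1640 with L-glutamine, 2% glucose, MOPS-buffered pH 7.0; scale from 0.49 µM. Static, dark, humidified, 35 ± 2 °C for 24 and 48 h (Trichophyton interdigitale 72 and 120 h). MIC = complete visible inhibition by eye; duplicates within one dilution step.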

Candida albicans [12] = assay: Antifungal activity against Candida albicans ATCC 24443 assessed as reduction in fungal growth incubated for 48 hrs by broth microdilution method; format: functional; procedure, shortened: as §3
Pichia kudriavzevii [13] = assay: Antifungal activity against Candida krusei ATCC 6258 assessed as reduction in fungal growth incubated for 24 hrs by broth microdilution method; format: functional; procedure, shortened: as §3
Pichia kudriavzevii [14] = assay: Antifungal activity against Candida krusei ATCC 6258 assessed as reduction in fungal growth incubated for 48 hrs by broth microdilution method; format: functional; procedure, shortened: as §3
Candida parapsilosis [15] = assay: Antifungal activity against Candida parapsilosis ATCC 22019 assessed as reduction in fungal growth incubated for 24 hrs by broth microdilution method; format: functional; settings: Lodderomyces parapsilosis; procedure, shortened: as §3
Candida parapsilosis [16] = assay: Antifungal activity against Candida parapsilosis ATCC 22019 assessed as reduction in fungal growth incubated for 48 hrs by broth microdilution method; format: functional; settings: Lodderomyces parapsilosis; procedure, shortened: as §3
Lichtheimia corymbifera [17] = assay: Antifungal activity against Lichtheimia corymbifera CCM 8077 assessed as reduction in fungal growth incubated for 24 hrs by broth microdilution method; format: functional; procedure, shortened: as §3
Lichtheimia corymbifera [18] = assay: Antifungal activity against Lichtheimia corymbifera CCM 8077 assessed as reduction in fungal growth incubated for 48 hrs by broth microdilution method; format: functional; procedure, shortened: as §3
[19] = system: Trichophyton interdigitale; assay: Antifungal activity against Trichophyton interdigitale ATCC 9533 assessed as reduction in fungal growth incubated for 72 hrs by broth microdilution method; format: functional; procedure, shortened: as §3
[20] = system: Trichophyton interdigitale; assay: Antifungal activity against Trichophyton interdigitale ATCC 9533 assessed as reduction in fungal growth incubated for 120 hrs by broth microdilution method; format: functional; procedure, shortened: as §3
HepG2 [21] = assay: Cytotoxicity against human HepG2 cells assessed as reduction in cell viability incubated for 24 hrs by cell-titer 96 aqueous one solution cell proliferation assay; format: functional, cell-based; settings: HepG2, 24 h
HK-2 = assay: Cytotoxicity against human HK-2 cells assessed as reduction in cell viability incubated for 24 hrs by cell-titer 96 aqueous one solution cell proliferation assay; format: cell-based; settings: HK-2, 24 h
HepG2 [22] = assay: Antiproliferative activity against human HepG2 cells assessed as increase in caspase 3/7 level at 100 uM incubated for 24 hrs by Caspase-glo reagent based microplate reader analysis relative to control; format: functional
Procedure, shortened: (§4)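 HepG2 cells seeded at 15 000/well, compounds diluted in complete MEM, 24 h at 37 °C, 5% CO2; untreated vehicle controls. Caspase-Glo 3/7 reagent added, shaken 350 rpm at room temperature 60 min in dark, luminescence read. Expressed as fold of untreated control; triplicate wells, mean ± SD with n = 6.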

HepG2 [23] = assay: Antiproliferative activity against human HepG2 cells assessed as increase in caspase 3/7 level at 1 uM incubated for 24 hrs by Caspase-glo reagent based microplate reader analysis relative to control; format: functional; procedure, shortened: as §4

Compound | MIC (Staphylococcus aureus [1]) [µM] | MIC (Staphylococcus aureus [2]) [µM] | MIC (Staphylococcus aureus [3]) [µM] | MIC (Staphylococcus aureus [4]) [µM] | MIC [5] [µM] | MIC [6] [µM] | MIC (Enterococcus faecalis [7]) [µM] | MIC (Enterococcus faecalis [8]) [µM] | MIC (Escherichia coli [9]) [µM] | MIC (Escherichia coli [10]) [µM] | MIC (Candida albicans [11]) [µM] | MIC (Candida albicans [12]) [µM] | MIC (Pichia kudriavzevii [13]) [µM] | MIC (Pichia kudriavzevii [14]) [µM] | MIC (Candida parapsilosis [15]) [µM] | MIC (Candida parapsilosis [16]) [µM] | MIC (Lichtheimia corymbifera [17]) [µM] | MIC (Lichtheimia corymbifera [18]) [µM] | MIC [19] [µM] | IC50 (HepG2 [21]) [µM] | further results
O=C(NNCc1cc(I)cc(I)c1O)c1ccc(F)cc1 | 62.5 (≈ 32 µg/mL) | 125 (≈ 64 µg/mL) | 62.5 (≈ 32 µg/mL) | 125 (≈ 64 µg/mL) | 62.5 (≈ 32 µg/mL) | 62.5 (≈ 32 µg/mL) | 31.2 (≈ 16 µg/mL) | 62.5 (≈ 32 µg/mL) | > 500 | > 500 | 125 (≈ 64 µg/mL) | > 125 | > 125 | > 125 | > 125 | > 125 | 15.6 (≈ 8 µg/mL) | 31.2 (≈ 16 µg/mL) | 15.6 (≈ 8 µg/mL) | 52.2 | MIC [20]: 31.2 µM (≈ 16 µg/mL)
Oc1c(I)cc(I)cc1CNNC(O)c1ccc(F)cc1 (stereo not drawn) | 15.6 (≈ 8.03 µg/mL) | 15.6 (≈ 8.03 µg/mL) | 31.2 (≈ 16.1 µg/mL) | 62.5 (≈ 32.1 µg/mL) | 7.81 (≈ 4.01 µg/mL) | 7.81 (≈ 4.01 µg/mL) | 15.6 (≈ 8.03 µg/mL) | 15.6 (≈ 8.03 µg/mL) | > 500 | > 500 | > 500 | > 500 | > 500 | > 500 | > 500 | > 500 | > 500 | > 500 | 62.5 (≈ 32.1 µg/mL) | 41.9 | MIC [20]: 62.5 µM (≈ 32.1 µg/mL)
O=C(N/N=C/c1cc(I)cc(I)c1O)c1ccc(F)cc1 | 15.6 (≈ 7.97 µg/mL) | 31.2 (≈ 15.9 µg/mL) | 15.6 (≈ 7.97 µg/mL) | 31.2 (≈ 15.9 µg/mL) | 31.2 (≈ 15.9 µg/mL) | 31.2 (≈ 15.9 µg/mL) | 31.2 (≈ 15.9 µg/mL) | 62.5 (≈ 31.9 µg/mL) | > 500 | > 500 | 62.5 (≈ 31.9 µg/mL) | 125 (≈ 63.8 µg/mL) | 125 (≈ 63.8 µg/mL) | 125 (≈ 63.8 µg/mL) | 62.5 (≈ 31.9 µg/mL) | 125 (≈ 63.8 µg/mL) | 125 (≈ 63.8 µg/mL) | 125 (≈ 63.8 µg/mL) | 15.6 (≈ 7.97 µg/mL) | 12.1 | MIC [20]: 62.5 µM (≈ 31.9 µg/mL); IC50 (HK-2): 55.6 µM; fold change (FC) (HepG2 [22]): 1.33; fold change (FC) (HepG2 [23]): 1.36
CC(C)(C)c1ccc(C(=O)N/N=C/c2cc(I)c(O)c(I)c2)cc1 | 125 (≈ 68.5 µg/mL) | 125 (≈ 68.5 µg/mL) | 125 (≈ 68.5 µg/mL) | 250 (≈ 137 µg/mL) | 125 (≈ 68.5 µg/mL) | 250 (≈ 137 µg/mL) | 250 (≈ 137 µg/mL) | 500 (≈ 274 µg/mL) | > 500 | > 500 | – | – | – | – | – | – | – | – | – | 45.9 | IC50 (HK-2): > 250 µM

Source: ChEMBL document CHEMBL4811275, “Iodinated 1,2-diacylhydrazines, benzohydrazide-hydrazones and their analogues as dual antimicrobial and cytotoxic agents” (Bioorg Med Chem, 2021)
